Tests used:
[1] = molecular target: T1, Transient receptor potential cation channel subfamily V member 1 (Homo sapiens, UniProt Q8NER1); test: Agonist activity at human recombinant TRPV1 expressed in HEK293 cells assessed as increase in intracellular calcium level relative to ionomycin; format: functional, cell-based
Outline: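 Stably transfected HEK-293 cells loaded 1 h at 25 °C with 4 µM Fluo-4 AM, washed, resuspended in Tyrode's buffer pH 7.4. Fluorescence (ex 488/em 516 nm) read at 25 °C with stirring, before and after compound at various concentrations. Efficacy relative to 4 µM ionomycin. EC50 is the concentration giving half-maximal [Ca2+]i rise, by sigmoidal fit. At least triplicate.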

Cannabinoid receptor 2 = Cannabinoid receptor 2 (Homo sapiens, UniProt P34972); test: Displacement of [3H]CP-55940 from human recombinant CB2 receptor expressed in HEK293 cell membrane; format: cell membranes
[2] = molecular target: T1, Transient receptor potential cation channel subfamily V member 1; test: Agonist activity at human recombinant TRPV1 expressed in HEK293 cells assessed as increase in intracellular calcium level; format: functional, cell-based
Outline: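 Stably transfected HEK-293 cells loaded 1 h at 25 °C with 4 µM Fluo-4 AM, washed, resuspended in Tyrode's buffer pH 7.4. Efficacy relative to 4 µM ionomycin. EC50 is the concentration giving half-maximal [Ca2+]i rise, by sigmoidal fit. At least triplicate.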

Cannabinoid receptor 1 [3] = molecular target: Cannabinoid receptor 1 (Homo sapiens, UniProt P21554); test: Displacement of [3H]CP-55940 from human recombinant CB1 receptor expressed in HEK293 cell membrane; format: cell membranes
Cannabinoid receptor 1 [4] = molecular target: Cannabinoid receptor 1 (Mus musculus, UniProt P47746); test: Agonist activity at CB1 receptor expressed in mouse brain membrane by [35S]GTPgammaS binding assay; format: functional, cell membranes
Outline: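 Mouse brain membranes (10 µg/mL) preincubated 30 min at 30 °C with adenosine deaminase 0.5 U/mL, in Tris buffer with MgCl2, EDTA, NaCl, DTT, 0.1% BSA, 0.1 nM [35S]GTPγS, 30 µM GDP; compounds 60 min at 30 °C. Nonspecific with 30 µM GTPγS. Filtration, scintillation counting. 0.1% DMSO vehicle. Basal subtracted; EC50 and Emax by sigmoid nonlinear regression.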

T1 sequence (Q8NER1 whole entry): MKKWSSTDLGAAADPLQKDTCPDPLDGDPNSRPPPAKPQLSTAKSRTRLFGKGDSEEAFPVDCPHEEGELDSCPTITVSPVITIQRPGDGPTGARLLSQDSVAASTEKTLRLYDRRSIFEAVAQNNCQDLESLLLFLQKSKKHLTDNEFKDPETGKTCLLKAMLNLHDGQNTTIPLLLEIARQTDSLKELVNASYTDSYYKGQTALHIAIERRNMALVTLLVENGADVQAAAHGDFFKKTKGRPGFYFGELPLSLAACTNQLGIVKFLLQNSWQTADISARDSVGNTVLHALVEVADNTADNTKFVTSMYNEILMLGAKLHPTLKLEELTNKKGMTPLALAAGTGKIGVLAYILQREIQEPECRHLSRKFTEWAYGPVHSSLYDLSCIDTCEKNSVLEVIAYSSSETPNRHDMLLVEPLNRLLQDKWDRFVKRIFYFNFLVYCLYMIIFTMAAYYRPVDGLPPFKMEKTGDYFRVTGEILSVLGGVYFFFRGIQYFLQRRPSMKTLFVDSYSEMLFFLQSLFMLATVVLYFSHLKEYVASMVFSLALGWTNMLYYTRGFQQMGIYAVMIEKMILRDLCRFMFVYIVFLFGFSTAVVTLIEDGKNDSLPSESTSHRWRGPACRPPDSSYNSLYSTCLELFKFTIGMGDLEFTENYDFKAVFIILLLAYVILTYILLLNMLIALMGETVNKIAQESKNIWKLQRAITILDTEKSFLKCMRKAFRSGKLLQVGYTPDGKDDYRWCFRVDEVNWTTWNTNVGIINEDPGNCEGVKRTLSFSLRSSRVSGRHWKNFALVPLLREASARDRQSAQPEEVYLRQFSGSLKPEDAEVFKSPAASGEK
Cannabinoid receptor 2, sequence (P34972 whole entry): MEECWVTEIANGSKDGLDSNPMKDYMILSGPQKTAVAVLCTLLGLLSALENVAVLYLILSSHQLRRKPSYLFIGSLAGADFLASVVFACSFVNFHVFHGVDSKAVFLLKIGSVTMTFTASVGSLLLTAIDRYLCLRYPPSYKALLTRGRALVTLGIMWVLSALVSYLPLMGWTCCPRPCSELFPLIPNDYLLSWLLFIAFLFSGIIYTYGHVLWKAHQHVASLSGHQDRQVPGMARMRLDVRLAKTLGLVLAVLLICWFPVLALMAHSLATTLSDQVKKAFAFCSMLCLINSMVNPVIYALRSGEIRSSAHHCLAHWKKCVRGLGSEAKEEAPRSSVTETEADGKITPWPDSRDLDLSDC
Cannabinoid receptor 1 (Homo sapiens, UniProt P21554), sequence (P21554 whole entry): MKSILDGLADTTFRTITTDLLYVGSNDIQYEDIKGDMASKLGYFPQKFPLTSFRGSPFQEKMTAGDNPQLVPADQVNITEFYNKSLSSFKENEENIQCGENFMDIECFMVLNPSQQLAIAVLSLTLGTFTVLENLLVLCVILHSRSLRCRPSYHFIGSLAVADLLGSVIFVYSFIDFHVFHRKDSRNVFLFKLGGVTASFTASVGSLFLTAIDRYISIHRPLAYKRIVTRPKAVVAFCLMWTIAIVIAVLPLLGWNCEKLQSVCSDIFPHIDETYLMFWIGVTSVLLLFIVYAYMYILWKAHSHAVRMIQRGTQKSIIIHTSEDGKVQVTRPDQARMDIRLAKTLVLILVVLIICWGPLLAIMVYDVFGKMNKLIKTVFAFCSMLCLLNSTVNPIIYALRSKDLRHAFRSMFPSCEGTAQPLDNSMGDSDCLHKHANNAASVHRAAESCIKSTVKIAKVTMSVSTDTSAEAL
Cannabinoid receptor 1 (Mus musculus, UniProt P47746), sequence (P47746 whole entry): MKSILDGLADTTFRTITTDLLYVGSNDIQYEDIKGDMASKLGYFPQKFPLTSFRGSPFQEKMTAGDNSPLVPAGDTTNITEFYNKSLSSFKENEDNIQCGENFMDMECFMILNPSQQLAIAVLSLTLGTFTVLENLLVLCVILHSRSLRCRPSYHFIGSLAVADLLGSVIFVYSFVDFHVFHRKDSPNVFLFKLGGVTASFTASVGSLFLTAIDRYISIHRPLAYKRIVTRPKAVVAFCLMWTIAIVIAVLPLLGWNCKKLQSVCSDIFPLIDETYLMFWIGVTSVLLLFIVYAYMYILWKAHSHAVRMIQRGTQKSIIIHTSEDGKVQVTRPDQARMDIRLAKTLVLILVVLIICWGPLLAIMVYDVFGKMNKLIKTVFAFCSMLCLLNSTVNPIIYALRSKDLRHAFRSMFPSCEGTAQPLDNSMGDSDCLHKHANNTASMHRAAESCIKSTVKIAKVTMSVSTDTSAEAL

Compound	Emax [1] [%]	Ki (Cannabinoid receptor 2) [nM]	EC50 [2] [nM]	Ki (Cannabinoid receptor 1 [3]) [nM]	EC50 (Cannabinoid receptor 1 [4]) [nM]
CCCCC/C=C\C/C=C\C/C=C\C/C=C\CCCC(=O)N[C@@H]1C[C@H]1O [listing 1 of 2 here]	80.3	–	–	–	–
CCCCCCCC/C=C\CCCCCCCC(=O)N[C@@H]1C[C@@H]1O (racemic)	–	340	3700	–	–
CCCCCCCC/C=C\CCCCCCCC(=O)NCCO [OLEOYLETHANOLAMIDE]	–	> 10000	3650	–	–
COc1cc(CNC(=O)CCCC/C=C/C(C)C)ccc1O [CAPSAICIN]	–	> 10000	–	–	–
CCCCCCCC/C=C\CCCCCCCC(=O)N[C@@H]1C[C@@H]1O [listing 1 of 2 here]	62.5	–	–	–	–
CCCCCCCCCCCCCCCC(=O)N[C@@H]1C[C@@H]1O (racemic)	–	> 10000	26400	> 10000	–
CCCCCCCC/C=C\CCCCCCCC(=O)N[C@@H]1C[C@H]1O [listing 1 of 2 here]	72.5	–	–	–	–
CCCCC/C=C\C/C=C\C/C=C\C/C=C\CCCC(=O)N[C@@H]1C[C@@H]1O (racemic)	–	150	1900	–	–
CCCCC/C=C\C/C=C\C/C=C\C/C=C\CCCC(=O)N[C@@H]1C[C@H]1O [listing 2 of 2 here]	–	190	23	–	780
CCCCCCCCCCCCCCCC(=O)NCCO [PALMIDROL]	–	> 5000	> 10000	> 5000	–
CCCCCCCC/C=C\CCCCCCCC(=O)N[C@@H]1C[C@@H]1O [listing 2 of 2 here]	–	2040	150	–	–
CCCCC/C=C\C/C=C\C/C=C\C/C=C\CCCC(=O)N[C@@H]1C[C@@H]1O [listing 1 of 2 here]	76.5	–	–	–	–
CCCCCCCC/C=C\CCCCCCCC(=O)N[C@@H]1C[C@H]1O [listing 2 of 2 here]	–	4410	13	–	–
CCCCC/C=C\C/C=C\C/C=C\C/C=C\CCCC(=O)N[C@@H]1C[C@@H]1O [listing 2 of 2 here]	–	200	610	–	–
CCCCCCC(C)(C)c1ccc([C@@H]2C[C@H](O)CC[C@H]2CCCO)c(O)c1 [CP-55940]	83	–	10	–	–
CCCCC/C=C\C/C=C\C/C=C\C/C=C\CCCC(=O)NCCO [ANANDAMIDE]	–	–	200	–	–
CCCCC/C=C\C/C=C\C/C=C\C/C=C\CCCC(=O)N[C@H]1C[C@H]1O	65.8	190	2400	–	–
CCCCCCCCCCCCCCCC(=O)N[C@@H]1C[C@H]1O (racemic)	–	> 10000	40	> 10000	–
CCCCC/C=C\C/C=C\C/C=C\C/C=C\CCCC(=O)N[C@@H]1C[C@H]1O (racemic)	–	240	50	–	–
CCCCCCCC/C=C\CCCCCCCC(=O)N[C@@H]1C[C@H]1O (racemic)	–	380	60	–	–
CCCCC/C=C\C/C=C\C/C=C\C/C=C\CCCC(=O)N[C@H]1C[C@@H]1O	75.7	290	47	–	2550

From ChEMBL document CHEMBL1138475, “Conformationally constrained fatty acid ethanolamides as cannabinoid and vanilloid receptor probes” (J Med Chem, 2009)
